Sampled rows, rich in hits. Any-hit rate of the full collection: about 3.8%.
hERG protect – compounds protecting human hERG from proarrhythmic drug block; activation (rescue from dofetilide block), less the hit threshold, % at 10 µM; AID 1511; CHO-hERG, FluxOR thallium flux, dofetilide IC70 present; actives 0.51% (n = 310,000);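 active = activation above the mean of controls blocked by dofetilide plus 5 SD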;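 note: thallium influx through hERG after potassium depolarization seen as dye fluorescence rise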
KCNK9 block – blocks the human KCNK9 two-pore domain potassium channel | HEK293 KCNK9, FluxOR thallium flux fluorescence; hits give low values | B-score at 10 µM | actives 1.2% (n = 310,000) | AID 488922;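 active = ratio B-score over 3 SD below the library mean, with starting fluorescence within 5 SD of its mean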;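 note: negative B-score means less thallium flux so channel inhibition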
Target sequence (Q9NPC2 whole entry, looked up, the tested form may be a part): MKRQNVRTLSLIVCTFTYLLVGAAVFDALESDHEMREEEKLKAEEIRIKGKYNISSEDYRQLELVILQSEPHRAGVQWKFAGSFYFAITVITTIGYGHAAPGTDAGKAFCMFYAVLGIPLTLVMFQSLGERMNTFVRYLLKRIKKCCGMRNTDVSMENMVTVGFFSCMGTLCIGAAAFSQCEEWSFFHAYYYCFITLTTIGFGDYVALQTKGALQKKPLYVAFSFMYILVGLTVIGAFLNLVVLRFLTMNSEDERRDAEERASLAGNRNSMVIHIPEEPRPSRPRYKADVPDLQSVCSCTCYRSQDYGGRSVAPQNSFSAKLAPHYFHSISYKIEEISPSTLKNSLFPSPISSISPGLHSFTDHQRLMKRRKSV
KCNQ1 pot – potentiates or activates the human KCNQ1 potassium channel | P51787 | CHO-K1 KCNQ1, thallium flux FluxOR fluorescence; hits give high values | actives 0.35% (n = 310,000) | B-score at 10 µM;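 active = fluorescence ratio B-score, a plate-corrected score, at least three library SD, with initial intensity B-score within 5 SD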
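Test system: CHO-K1 cells stably expressing KCNQ1 / Medium: assay buffer / Also added: depolarizing K+/Tl+ stimulus, K2SO4 and Tl2SO4 each 12.5 mM in 5x stock / Incubation: 90 min dye loading and 20 min compound exposure, both at room temperature / Signal: thallium influx via FluxOR fluorescence, kinetic imaging / Evaluation: B score of baseline-normalized fluorescence ratio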
KCNK3 inh – human KCNK3 channel inhibition, primary screen; O14649; B-score at 10 µM; CHO-KCNK3 thallium flux, FluxOR fluorescence; hits give low values; AID 602410; actives 0.84% (n = 340,000);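 active = B-score under library mean minus 4 SD, starting fluorescence ratio at most library mean plus 5 SD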;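 note: more negative B-score means stronger inhibition of thallium flux through KCNK3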
Kir21 inh – blocks the mouse Kir2.1 inward-rectifier potassium channel. B-score at 10 µM. HEK293-Kir2.1, FluxOR thallium flux fluorescence; hits give low values. actives 0.85% (n = 310,000). P35561;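 active = fluorescence ratio B-score at or below minus 3 SD of library scores, with starting-brightness B-score within 2 SD, cut at about -4.2 in these data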;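 note: channel flux triggered by added potassium and thallium sulfate stimulus; B-score of peak minus minimum fluorescence over baseline after thallium stimulus; more negative B-score means stronger Kir2.1 block with less thallium influx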
KCNQ1 inh – inhibitors of human KCNQ1 potassium channel; P51787; CHO-K1 KCNQ1, FluxOR thallium flux fluorescence; hits give high values; B-score at 10 µM; actives 1.3% (n = 310,000); AID 2642;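 active = compounds whose thallium flux B-score, printed positive for inhibition, exceeds three library SD while starting fluorescence stays within three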;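 note: channel opened by potassium depolarization with thallium stimulus after 20 min compound exposure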
KCNK3 inh conf – human KCNK3 channel inhibition, confirmation assay; shares compounds with KCNK3 inh; CHO-KCNK3 thallium flux, FluxOR fluorescence; 0% buffer, 100% carvedilol maximal block; ratio percent of control, % at 10 µM; actives 99% (n = 2,400);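 active = ratio percent of control, averaged over triplicates, above buffer control mean plus 5 SD, cut at about 64% in these data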;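 note: ratio is the fluorescence rise from min to max over baseline after thallium stimulus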
KCNK3 uninduced – activity in cells without induced KCNK3 expression; shares compounds with KCNK3 inh; non-induced KCNK3 parental cells, FluxOR thallium flux; hits give low values; thallium flux ratio (lower = more inhibition) at 10 µM; actives 40% (n = 2,400); AID 651747;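 active = thallium flux ratio, averaged over three wells, more than 5 SD below the buffer control mean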;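 note: host cells are CHO cells without KCNK3 induction; ratio is peak minus trough fluorescence over baseline then normalized to buffer controls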
The depositor's hits bear a star; i = inactive; / = no result shown.

SMILES	hERG protect	KCNK9 block	KCNQ1 pot	KCNK3 inh	Kir21 inh	KCNQ1 inh	KCNK3 inh conf	KCNK3 uninduced
COC(CN1C(=O)C(=O)/C(=C(/O)c2ccccc2)C1c1ccccn1)OC (centres undefined)	-6	i	i	i	1.2	i	/	/
CC(C)CN(C(=O)C1COc2ccccc2O1)c1c(N)n(CC(C)C)c(=O)[nH]c1=O (centres undefined)	/	/	/	i	/	/	/	/
O=C(c1cc(-c2cccc(O)c2)on1)N1CCCCCC1	-2	i	i	-11*	0.98	i	68*	i
CCOC(=O)c1sc(NC(=O)CSc2nnc(-c3ccco3)n2CC)c(C(=O)OCC)c1C	1	i	i	-12*	0.11	i	98*	i
CCC(C)(C)n1nnnc1C(c1cc(OC)ccc1OC)N1CCN(Cc2ccccc2)CC1 (centres undefined)	-4	-7.6*	i	-11*	-2.5	i	107*	i
Oc1cc2c(cc1CN1CCN(c3cccc(C(F)(F)F)c3)CC1)CCC2	-14	i	i	-9.4*	0.56	i	100*	0.15*
CC(OC(=O)c1ccc(Cl)nc1)C(=O)NC1CCCC1 (centres undefined)	/	/	/	i	/	/	/	/
COc1ccc(C2=NOC(CNC(N)=S)C2)cc1 (centres undefined)	-15	i	i	i	0.7	i	/	/
O=C(COC(=O)c1ccc(S(=O)(=O)N2CCCC2)cc1)Nc1ccccc1	/	/	/	i	/	/	/	/
CC(=O)c1cn(CCOc2ccc(F)cc2)c2ccccc12	-7	i	i	-9*	-2.4	i	104*	i
CCc1cc(=O)oc2c(C)c(OC(C)C(=O)NCCCn3ccnc3)ccc12 (centres undefined)	-1	i	i	i	0.71	i	/	/
COc1ccc(N(C)S(=O)(=O)c2cccc(C(=O)N3CCN(S(=O)(=O)c4ccc(C)cc4)CC3)c2)cc1	-13	-12*	i	i	0.22	i	92*	i
CC(=O)c1ccccc1OCC(O)CN1CCN(CCN2C(=O)c3cccc4cccc(c34)C2=O)CC1 (centres undefined)	-20	i	i	i	0.9	i	/	/
CC(C)NC(=O)C(c1ccc(F)cc1)N(C(=O)CCC(=O)Nc1ccccn1)C1CCCC1 (centres undefined)	-9	i	i	-13*	-0.85	i	89*	i
O=C(NCCc1c[nH]c2ccccc12)C1CCCN(S(=O)(=O)c2ccccc2)C1 (centres undefined)	-3	i	i	i	-0.04	i	/	/
O=C(Nc1ccccc1N1CCN(C(=O)c2ccc(Cl)cc2)CC1)c1cc2ccccc2o1	-6	i	i	-12*	1.8	i	121*	0.14*
CC(C)CC(OC(=O)c1ccc(Cl)nc1)C(=O)NC1CCCC1 (centres undefined)	0	i	i	i	1.7	i	/	/
CSc1ccccc1C(=O)N(C)C(c1ccccc1)c1ccccc1	-13	i	i	-9.1*	-2.3	i	108*	i
CCOC(=O)c1c(NC(=O)Cn2ccsc2=N)sc(C)c1C	-11	i	i	i	0.36	i	/	/
O=C(/C=C\c1ccc2c(c1)OCO2)Nc1c2c(nn1-c1ccc(Cl)cc1)CSC2	-10	-7*	i	-8.9*	-0.67	i	65*	i
COc1ccc(CCNC(=O)CSc2cn(Cc3cccc(C)c3)c3ccccc23)cc1OC	-11	i	i	-9.2*	-1.1	i	105*	i
COc1ccccc1N1CCN(C(c2cccs2)C(C)NS(=O)(=O)c2ccccc2)CC1 (centres undefined)	-14	i	i	-9.6*	-0.51	6*	96*	i
C[C@H](NC(=O)c1ccccc1Cl)C(=O)NCCc1ccc(S(N)(=O)=O)cc1	-2	i	i	i	-0.07	i	/	/
CC(C#N)(CCc1ccccn1)CCc1ccccn1	/	/	/	i	/	/	/	/
CC[C@@H]1CC=C[C@H]2[C@H]1C(=O)N(Cc1ccccc1)[C@H]2c1ccc2ccccc2c1	-20	i	i	/	0.1	i	/	/
SMILES	hERG protect	KCNK9 block	KCNQ1 pot	KCNK3 inh	Kir21 inh	KCNQ1 inh	KCNK3 inh conf	KCNK3 uninduced
COc1cc(C(=O)N2CCN(C/C=C/c3ccccc3)CC2)cc(OC)c1OC	-12	i	i	i	-0.74	i	/	/
Cc1ccc(NC(=S)N(Cc2ccccc2)C(C)C)cc1	-4	i	i	i	1.1	i	/	/
Cc1ccc2nc(NC(=O)C3CCCN3C(=O)OC(C)(C)C)sc2c1 (centres undefined)	0	i	i	i	0.07	i	/	/
CCn1c2ccccc2c2cc(NC(=O)c3ccc(=O)oc3)ccc21	-17	i	i	i	0.38	i	/	/
CCCNC(=S)N1CCN(C)CC1	-5	i	i	i	2.1	i	/	/
Oc1ccccc1/C=N/c1c(-c2ccco2)nc2ccccn12	-17	i	i	-9.7*	0.33	i	95*	i
Cc1ccc2nc(N/N=C\c3ccc([N+](=O)[O-])o3)nc(-c3ccccc3)c2c1	-20	-6.9*	i	-11*	-0.12	7*	147*	0.087*
CC(C)(CNC(=O)c1ccc([N+](=O)[O-])c(Cl)c1)CNC(=O)c1ccc([N+](=O)[O-])c(Cl)c1	-20	-7.9*	i	-9.8*	-0.32	i	131*	0.15*
O=C(Cn1[nH]c(=O)c2ccccc2c1=O)NCCN1C(=O)S/C(=C\c2ccccc2)C1=O	/	/	/	i	/	/	/	/
CC(=O)c1ccc(NC(=O)C(C)Sc2nnc(C3CCCCC3)o2)cc1 (centres undefined)	-7	i	i	/	-0.89	i	/	/
CCCN1C(=S)c2ccccc2C1c1ccccc1 (centres undefined)	-10	i	i	-11*	-3.7	i	121*	0.15*
CCC(C)(C)n1nnnc1CN1CCN(C(c2ccccc2)c2ccccc2)CC1	-15	i	i	-13*	0.43	i	141*	0.13*
O=C(c1cc(Cl)nc2ccccc12)N1CCN(S(=O)(=O)c2cccc(C(F)(F)F)c2)CC1	-9	i	i	i	-0.21	i	/	/
COc1ccc(OC)c(-c2csc(NC(=O)c3ccc4c(c3)OCO4)n2)c1	-7	i	i	-9.3*	-1.1	i	92*	i
COc1ccc(CN(C)C(=S)Nc2ccc(OC(F)F)cc2)cc1	-21	i	i	i	-1.9	i	/	/
O=C(OCC(=O)N1CCCC1=O)c1nc(Cl)c(Cl)c(Cl)c1Cl	-15	i	i	i	-0.39	i	/	/

Screening data deposited in PubChem by Johns Hopkins Ion Channel Center.
